# Data taken from ChEMBL document CHEMBL1123566, “Synthesis and cardiac electrophysiological activity of 2- and 3-[(substituted phenyl)alkyl]quinuclidines. Structure-activity relationships” (1987).
# Several values for one entry are separate records, joined by “and”; a condition that tells them apart may be missing. Equal entries are not always repeated.
# Assays:
# Canis familiaris [1] = experiment: Left ventricular refractory period was determined by intravenous administration of two dosages of 3 mg/kg of compound in anesthetized dogs. Value was reported for experiment 1; assay type: functional, Canis lupus familiaris, Cardiac ventricle
# Canis familiaris [2] = experiment: Left ventricular refractory period was determined by intraduodenal administration of two dosages of 3 mg/kg of (low dose) compound in anesthetized dogs. Value was reported for experiment 1; assay type: functional, Canis lupus familiaris, Cardiac ventricle
# In short: (§1)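 Anesthetized dogs received two intraduodenal doses, the second cumulative (low dose/high dose). Left ventricular FRP and CT were measured 15, 30 and 45 min after dosing. Heart rate and mean blood pressure were taken during nonpacing intervals. Values are percent change from control. The vehicle was 5% dextrose in water/tragacanth. Activity was defined as ≥12% prolongation of FRP or CT.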
# Canis familiaris [3] = experiment: Left ventricular refractory period was determined by intravenous administration of two dosages of 3 mg/kg of compound in anesthetized dogs. Value was reported for experiment 2; assay type: functional, Canis lupus familiaris, Cardiac ventricle
# Canis familiaris [4] = experiment: Mean arterial blood pressure was determined by intraduodenal administration of two dosages of 10 mg/kg of (high dose) compound in anesthetized dogs. Value was reported for experiment 1; assay type: functional, Canis lupus familiaris; in short: as §1
# Canis familiaris [5] = experiment: Mean arterial blood pressure was determined by intraduodenal administration of two dosages of 10 mg/kg of (low dose) compound in anesthetized dogs. Value was reported for experiment 2; assay type: functional, Canis lupus familiaris
# Canis familiaris [6] = experiment: Left ventricular refractory period was determined by intraduodenal administration of two dosages of 20 mg/kg of (high dose) compound in anesthetized dogs. Value was reported for experiment 2; assay type: functional, Canis lupus familiaris, Cardiac ventricle
# Canis familiaris [7] = experiment: Conduction time was determined by intraduodenal administration of two dosages of 3 mg/kg (low dose) of compound in anesthetized dogs. Value was reported for experiment 1; assay type: functional, Canis lupus familiaris
# In short: (§2)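 Anesthetized dogs; compound given intraduodenally, generally as two doses, the second a cumulative (high) dose. LV functional refractory period and conduction time measured 15, 30 and 45 min after dosing; heart rate and blood pressure measured during nonpacing intervals. Values are % change from control, given per individual animal. Active if FRP or CT prolonged by ≥12%.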
# Canis familiaris [8] = experiment: Heart rate was determined by intraduodenal administration of two dosages of 10 mg/kg of (high dose) compound in anesthetized dogs. Value was reported for experiment 1; assay type: functional, Canis lupus familiaris; in short: as §2
# Canis familiaris [9] = species: Canis familiaris; experiment: In vitro electrophysiological evaluation in canine cardiac Purkinje fibres reported as % change for action potential duration at 0.1-10 uM concentration range; assay type: functional, Canis lupus familiaris, Purkinje fiber
# In short: (§3)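 Canine cardiac Purkinje fibres, intracellular microelectrode recording, paced at a basic cycle length of 1 s. APD95 and Vmax read simultaneously. Compound: 10 mM stock in deionized water, diluted into Tyrode's solution, tested over the stated concentration range. Each fibre used once as its own control. Result is % change from control, given at 10 µM or as the maximum with its concentration. M = <10% decrease or an increase in Vmax.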
# Canis familiaris [10] = species: Canis familiaris; experiment: In vitro electrophysiological activity in canine cardiac Purkinje fibres given as maximum % change for action potential duration at 0.1-10 uM concentration; assay type: functional, Canis lupus familiaris, Purkinje fiber
# In short: (§4)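 Canine cardiac Purkinje fibres, intracellular recording at 1 s basic cycle length, over cumulative concentration ranges. Compound 10 mM stock in deionized water diluted into Tyrode's. Each fibre used once as its own control. Value is the maximum % change from control in APD at 95% repolarization, with the concentration where it occurred; both values given if a biphasic response (>20% reversal) occurred.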
# Canis familiaris [11] = species: Canis familiaris; experiment: In vitro electrophysiological evaluation in canine cardiac Purkinje fibres reported as maximum percent change Vmax concentration range of 0.1-100 uM; Minimal (<IO%increase or a decrease in CT); assay type: functional; conditions: Canis lupus familiaris; Purkinje fiber; in short: as §3
# Canis familiaris [12] = experiment: Heart rate was determined by intraduodenal administration of two dosages of 20 mg/kg of (high dose) compound in anesthetized dogs. Value was reported for experiment 2; assay type: functional, Canis lupus familiaris; in short: as §2
# Canis familiaris [13] = experiment: Heart rate was determined by intraduodenal administration of two dosages of 10 mg/kg of (low dose) compound in anesthetized dogs. Value was reported for experiment 2; assay type: functional, Canis lupus familiaris; in short: as §2
# Canis familiaris [14] = experiment: Left ventricular refractory period was determined by intraduodenal administration of two dosages of 10 mg/kg of (low dose) compound in anesthetized dogs. Value was reported for experiment 2; assay type: functional, Canis lupus familiaris, Cardiac ventricle; in short: as §1
# Canis familiaris [15] = species: Canis familiaris; experiment: In vitro electrophysiological activity in canine cardiac Purkinje fibres given as maximum % change for action potential duration at 0.1-100 uM concentration; assay type: functional, Canis lupus familiaris, Purkinje fiber; in short: as §4
# Canis familiaris [16] = experiment: Left ventricular refractory period was determined by intraduodenal administration of two dosages of 10 mg/kg of (high dose) compound in anesthetized dogs. Value was reported for experiment 1; assay type: functional, Canis lupus familiaris, Cardiac ventricle; in short: as §1
# Canis familiaris [17] = species: Canis familiaris; experiment: In vitro electrophysiological evaluation in canine cardiac Purkinje fibres reported as percent change Vmax concentration range of 0.1-100 uM; assay type: functional; conditions: Canis lupus familiaris; Purkinje fiber; in short: as §3
# Canis familiaris [18] = experiment: Effective dose administered intravenously to elicit Antiarrhythmic efficacy in anesthetized dogs was reported. Value in parenthesis indicates no. of animals effective at that dose.; assay type: functional, Canis lupus familiaris, Heart
# In short: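 Dogs are anesthetized and the chest reopened. Stimulating and recording electrodes go on the myocardium. Reproducible PES-induced sustained VT or VF is confirmed first; SVT is ended by burst pacing and VF by DC countershock. Compound is given iv in 0.9% saline and inducibility retested. A dose counts as effective when SVT/VF cannot be reinduced in two of three animals.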
# Canis familiaris [19] = experiment: Heart rate was determined by intraduodenal administration of two dosages of 3 mg/kg of (low dose) compound in anesthetized dogs. Value was reported for experiment 1; assay type: functional, Canis lupus familiaris; in short: as §2
# Canis familiaris [20] = species: Canis familiaris; experiment: (§5) In vitro electrophysiological evaluation in canine cardiac Purkinje fibres reported as % change for action potential duration at 0.1-100 uM concentration range; assay type: functional, Canis lupus familiaris, Purkinje fiber; in short: as §3
# Canis familiaris [21] = experiment: Mean arterial blood pressure was determined by intraduodenal administration of two dosages of 20 mg/kg of (high dose) compound in anesthetized dogs. Value was reported for experiment 2; assay type: functional, Canis lupus familiaris
# Canis familiaris [22] = species: Canis familiaris; experiment: In vitro electrophysiological evaluation in canine cardiac Purkinje fibres reported as percent change Vmax concentration range of 0.1-10 uM; Minimal (<IO%increase or a decrease in CT); assay type: functional; conditions: Canis lupus familiaris; Purkinje fiber; in short: as §3
# Canis familiaris [23] = experiment: Conduction time was determined by intraduodenal administration of two dosages of 10 mg/kg(high dose) of compound in anesthetized dogs. Value was reported for experiment 1; assay type: functional, Canis lupus familiaris; in short: as §2
# Canis familiaris [24] = experiment: Mean arterial blood pressure was determined by intraduodenal administration of two dosages of 3 mg/kg of (low dose) compound in anesthetized dogs. Value was reported for experiment 1; assay type: functional, Canis lupus familiaris; in short: as §1
# Canis familiaris [25] = species: Canis familiaris; experiment: In vitro electrophysiological evaluation in canine cardiac Purkinje fibres reported as percent change Vmax concentration range of 0.1-100 uM; Minimal (<IO%increase or a decrease in CT); assay type: functional; conditions: Canis lupus familiaris; Purkinje fiber; in short: as §3
# Canis familiaris [26] = species: Canis familiaris; experiment: In vitro electrophysiological evaluation in canine cardiac Purkinje fibres reported as maximum percent change Vmax concentration range of 0.1-100 uM; assay type: functional; conditions: Canis lupus familiaris; Purkinje fiber; in short: as §3
# Canis familiaris [27] = experiment: Conduction time was determined by intraduodenal administration of two dosages of 20 mg/kg (high dose) of compound in anesthetized dogs. Value was reported for experiment 2; assay type: functional, Canis lupus familiaris; in short: as §2
# Canis familiaris [28] = experiment: Conduction time was determined by intraduodenal administration of two dosages of 10 mg/kg (low dose) of compound in anesthetized dogs. Value was reported for experiment 2; assay type: functional, Canis lupus familiaris; in short: as §2
# Canis familiaris [29] = species: Canis familiaris; experiment: as §5; assay type: functional, Canis lupus familiaris, Purkinje fiber; in short: as §3; remark: listed apart in the source
# Canis familiaris [30] = species: Canis familiaris; experiment: In vitro electrophysiological evaluation in canine cardiac Purkinje fibres reported as % change for action potential duration at a concentration of 10 uM; assay type: functional, Canis lupus familiaris, Purkinje fiber; in short: as §3
# Canis familiaris [31] = species: Canis familiaris; experiment: In vitro electrophysiological evaluation in canine cardiac ventricular muscle reported as % change for the functional refractory period (FRP) at 10 uM at concentration range of 0.1-100 uM; parameters: species or system Canis lupus familiaris, Muscle tissue
# In short: (§6)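 Canine right ventricle and papillary muscle strips in oxygenated Tyrode's solution, fitted with stimulating and recording electrodes. The extra-stimulus conduction-interval method was adapted for in vitro use. FRP and CT were read from a conduction-interval curve before and after various compound concentrations, and expressed as percent change from control. Compounds were taken from 10 mM deionized-water stock into Tyrode's. Each strip was used once as its own control.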
# Canis familiaris [32] = species: Canis familiaris; experiment: In vitro electrophysiological evaluation in canine cardiac Purkinje fibres reported as percent change Vmax at 10 uM at concentration range of 0.1-100 uM; Minimal (<10% decrease or increase in V max).; assay type: functional, organism-based; conditions: Canis lupus familiaris, Purkinje fiber; in short: as §3
# Canis familiaris [33] = species: Canis familiaris; experiment: In vitro electrophysiological evaluation in canine cardiac Purkinje fibres reported as % change for action potential duration at 10 uM at 1-100 uM concentration range; assay type: functional, Canis lupus familiaris, Purkinje fiber; in short: as §3
# Canis familiaris [34] = species: Canis familiaris; experiment: In vitro electrophysiological evaluation in canine cardiac ventricular muscle reported as maximum % change for conduction time(CT) at 0.1-100 uM concentration range; Minimal (<10% decrease or increase in CT).; assay type: functional, Canis lupus familiaris, Muscle tissue; in short: as §6
# Canis familiaris [35] = species: Canis familiaris; experiment: In vitro electrophysiological evaluation in canine cardiac ventricular muscle reported as % change for conduction time(CT) at 10 uM at 0.1-100 uM concentration range; Minimal (<10% decrease or increase in CT).; assay type: functional, Canis lupus familiaris, Muscle tissue
# Canis familiaris [36] = species: Canis familiaris; experiment: In vitro electrophysiological evaluation in canine cardiac Purkinje fibres reported as percent change Vmax at 10 uM at concentration range of 1-100 uM; Minimal (<10% decrease or increase in V max).; assay type: functional; conditions: Canis lupus familiaris, Purkinje fiber; in short: as §3
# Canis familiaris [37] = species: Canis familiaris; experiment: In vitro electrophysiological activity in canine cardiac occurred is 100 uM; assay type: functional, Canis lupus familiaris, Heart
# Canis familiaris [38] = species: Canis familiaris; experiment: In vitro electrophysiological evaluation in canine cardiac occurred is 100 uM; assay type: functional; conditions: Canis lupus familiaris; Heart
# Canis familiaris [39] = species: Canis familiaris; experiment: In vitro electrophysiological evaluation in canine cardiac Purkinje fibres reported as % change for action potential duration at 10 uM at 0.1-100 uM concentration range; assay type: functional, Canis lupus familiaris, Purkinje fiber; in short: as §3
# Canis familiaris [40] = species: Canis familiaris; experiment: In vitro electrophysiological evaluation in canine cardiac Purkinje fibres reported as maximum percent change Vmax concentration range of 1-100 uM; Minimal (<10% decrease or increase in V max).; assay type: functional; conditions: Canis lupus familiaris; Purkinje fiber; in short: as §3
# Canis familiaris [41] = species: Canis familiaris; experiment: In vitro electrophysiological evaluation in canine cardiac ventricular muscle reported as maximum % change for functional refractory period (FRP) at 0.1-100 uM concentration range; concentration at which it occurred is 100 uM.; parameters: species or system Canis lupus familiaris, Muscle tissue; in short: as §6
# Canis familiaris [42] = species: Canis familiaris; experiment: In vitro electrophysiological evaluation in canine cardiac Purkinje fibres reported as maximum percent change Vmax concentration range of 0.1-100 uM; Minimal (<10% decrease or increase in V max).; assay type: functional; conditions: Canis lupus familiaris; Purkinje fiber; in short: as §3
compound,measurement,setting,value
Cl.Clc1ccc(C/C=C2\CN3CCC2CC3)cc1,LV FRP,Canis familiaris [1],17%
same,LV FRP,Canis familiaris [2],5%
same,LV FRP,Canis familiaris [3],15%
same,Mean blood pressure,Canis familiaris [4],25%
same,Mean blood pressure,Canis familiaris [5],12%
same,LV FRP,Canis familiaris [6],2%
same,CT,Canis familiaris [7],0%
same,HR,Canis familiaris [8],4%
same,APD95,Canis familiaris [9],29%
same,APD95,Canis familiaris [10],29%
same,Vmax,Canis familiaris [11],< 10%
same,HR,Canis familiaris [12],1%
same,HR,Canis familiaris [13],-1%
same,LV FRP,Canis familiaris [14],3%
same,APD95,Canis familiaris [15],35% and 50%
same,LV FRP,Canis familiaris [16],3%
same,Vmax,Canis familiaris [17],-12%
same,Effective dose,Canis familiaris [18],0.1 mg/kg and 0.3 mg/kg
same,HR,Canis familiaris [19],-2%
same,APD95,Canis familiaris [20],16%
same,Mean blood pressure,Canis familiaris [21],12%
same,Vmax,Canis familiaris [22],< 10%
same,CT,Canis familiaris [23],3%
same,Mean blood pressure,Canis familiaris [24],19%
same,Vmax,Canis familiaris [25],< 10%
same,Vmax,Canis familiaris [26],-59%
same,CT,Canis familiaris [27],-4%
same,CT,Canis familiaris [28],0%
same,APD95,Canis familiaris [29],50%
CS(=O)(=O)Nc1ccc(C(=O)CCC2C(=O)C3CCN2CC3)cc1.Cl (stereo not drawn),APD95,Canis familiaris [30],16%
same,FRP,Canis familiaris [31],18% and 12% and 13%
same,Vmax,Canis familiaris [32],< 10%
same,APD95,Canis familiaris [33],5%
same,CT,Canis familiaris [34],<10%
same,CT,Canis familiaris [35],<10%
same,Vmax,Canis familiaris [36],< 10%
same,APD95,Canis familiaris [37],36% and 18%
same,Vmax,Canis familiaris [38],-24%
same,APD,Canis familiaris [39],24%
same,APD95,Canis familiaris [39],-1% and 10%
same,Vmax,Canis familiaris [40],< 10%
same,FRP,Canis familiaris [41],32% and 21% and 24%
same,Vmax,Canis familiaris [42],< 10%
